Assay outcomes: PubChem, The Scripps Research Institute Molecular Screening Center
This is a sample that favours compounds with a hit; in the whole collection about 1.8% have one here.
TDP2 absorb: human TDP2 enzyme inhibitors, primary screen, biochemical, epi absorbance, recombinant enzyme | T5PNP hydrolysis, p-nitrophenol absorbance 415 nm | inhibition, % at 12.8 µM | actives 0.34% (n = 370,000) | AID 720702, 2013;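 active = inhibition above the mean of all tested compounds plus 3 SD, set per campaign, cut at about 25% in these data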;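 note: 0% = DMSO with enzyme and 100% = buffer with substrate but no TDP2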
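test system = human TDP2 enzyme | input = TDP2 enzyme at 120 nM final | medium = 50 mM Tris-HCl pH 7.5 with Mg2+, KCl, DTT, BSA | also added = T5PNP substrate, 5 mM | times = 2 h at 37 °C | technique = epi absorbance | benchmarks = high control without enzyme, low control DMSO plus TDP2 | replication = each compound tested once, singlicate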
MBD2 inh: inhibitors of MBD2 binding to methylated DNA, primary screen, biochemical, TR-FRET, DNA-binding domain, human; inhibition, % at 4.4 µM; actives 0.31% (n = 370,000); MBD2 binding to methylated oligonucleotide; Methyl-CpG-binding domain protein 2 (Homo sapiens), Q9UBB5; in the data active = inhibition above about 13%
core dimer inh: inhibitors of HCV core protein dimerization, primary screen, biochemical, TR-FRET, high-throughput; inhibition, % at 5 µM; actives 0.33% (n = 300,000); TR-FRET GST/Flag-core106 dimerization, 1536-well; AID 1899, 2009;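 active = inhibition above the mean of all tested compounds plus 3 SD, set per screening campaign, cut at about 45% in these data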
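Assay system: tagged HCV core106 pair (GST and Flag); medium: KF-containing HEPES buffer, pH 7.45, DTT, CHAPS, BSA; also added: Eu donor and XL665 acceptor anti-tag antibodies; dosing: 5 µM single dose; timing: compound-protein-antibody incubation 4 h at 22.5 °C; signal: TR-FRET 671 and 617 nm emission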
UHRF1 MBD2 ctr: UHRF1 methylated DNA binding inhibitors, primary screen, counter-screen for MBD2 inhibitor project, biochemical, TR-FRET, human UHRF1, single concentration. E3 ubiquitin-protein ligase UHRF1 (Homo sapiens), Q96T88. UHRF1 binding to methylated oligo. inhibition, % at 4.4 µM. actives 0.75% (n = 370,000); in the data active = inhibition above about 21%;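 note: UHRF1 SRA domain binding a hemimethylated CpG hairpin DNA probe; 0% = median of test compound wells and 100% = reference inhibitor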
Target sequence (Q96T88 whole entry, looked up, the tested form may be a part): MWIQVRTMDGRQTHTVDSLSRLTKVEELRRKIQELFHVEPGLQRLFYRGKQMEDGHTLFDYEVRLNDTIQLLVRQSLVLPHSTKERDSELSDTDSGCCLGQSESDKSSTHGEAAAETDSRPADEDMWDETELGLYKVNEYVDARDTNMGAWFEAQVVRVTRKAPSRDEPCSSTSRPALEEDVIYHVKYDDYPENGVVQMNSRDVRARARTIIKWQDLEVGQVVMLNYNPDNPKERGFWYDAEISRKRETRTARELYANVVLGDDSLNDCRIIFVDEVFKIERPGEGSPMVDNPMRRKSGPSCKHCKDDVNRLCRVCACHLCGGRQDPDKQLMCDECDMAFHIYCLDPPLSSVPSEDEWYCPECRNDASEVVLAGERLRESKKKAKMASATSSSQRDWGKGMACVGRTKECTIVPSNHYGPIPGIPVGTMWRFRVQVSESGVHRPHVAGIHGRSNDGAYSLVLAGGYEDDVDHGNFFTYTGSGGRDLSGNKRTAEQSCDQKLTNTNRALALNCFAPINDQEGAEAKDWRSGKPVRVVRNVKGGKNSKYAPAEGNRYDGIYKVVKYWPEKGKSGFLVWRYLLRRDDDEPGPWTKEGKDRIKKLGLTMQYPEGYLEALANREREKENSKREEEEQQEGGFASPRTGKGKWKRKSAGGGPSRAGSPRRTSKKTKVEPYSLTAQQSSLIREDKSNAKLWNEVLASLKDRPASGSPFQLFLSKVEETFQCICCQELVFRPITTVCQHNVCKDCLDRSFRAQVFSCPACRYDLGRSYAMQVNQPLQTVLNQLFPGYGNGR
LEDGF integ inh: blockers of LEDGF/p75-dependent integrase strand transfer – biochemical, TR-FRET, high throughput, primary screen | HIV-1 integrase (with human LEDGF/p75) | TR-FRET IN-LEDGF/p75 DNA integration, Eu/Cy5 | inhibition, % at 3.7 µM | actives 0.64% (n = 370,000) | AID 743269, 2014;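 active = inhibition above the screen-wide mean plus 3 SD, cut at about 13% in these data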;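 note: signal is the Cy5 over europium emission ratio at 671 and 618 nm; 0% = plate median of compound wells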
An asterisk follows results filed as active; . = no result shown.

SMILES | TDP2 absorb | MBD2 inh | core dimer inh | UHRF1 MBD2 ctr | LEDGF integ inh
O=C(CSc1nnc(-c2ccc(F)cc2)o1)NC1CCCCC1 | 4 | 4 | -2 | 35* | -4
CCOC(=O)c1cc2c(ccc3ccccc32)oc1=O | -6 | -5 | 2 | 29* | -3
CC(=O)N(Cc1ccc(F)cc1)C1=C(NCCc2ccccc2)C(=O)c2ccccc2C1=O | 8 | 1 | 3 | 2 | 23*
Cc1ccc(-c2nc3ccccc3s2)cc1NC(=S)NC(=O)/C=C/c1ccco1 | 10 | 5 | 52* | 0 | -1
CCOc1ccc(C2C(C#N)=C(N)SC(N)=C2C#N)cc1OCC | -3 | 3 | 58* | 16 | 0
O=[N+]([O-])c1ccc(O)c(C=NNc2ccc(S(=O)(=O)O)cc2)c1 | 8 | 1 | . | 24* | -1
O=C1C=C(c2ccc(-c3ccccc3)cc2)C[C@@H](c2ccc(F)cc2)C1 | 11 | -7 | . | -1 | 0
O=c1oc(-c2ccccc2)cc(Cl)c1Cl | 27* | 2 | -5 | -4 | 0
CSc1ccccc1NC(=O)Nc1ccccc1Cl | 7 | 2 | -4 | 0 | -2
O=C(OC12CCCN(C1)/C(=C/c1cccc(Cl)c1)C2)c1ccccc1 (configuration not stated) | -3 | 3 | . | -1 | -3
Cc1ccc(C(=O)C(NC(=O)c2ccco2)Nc2sc3c(c2C(N)=O)CCCC3)cc1 (configuration not stated) | . | . | 66* | . | .
C/C(=N\NC(=O)CSc1nnc(-c2ccccc2)n1-c1ccc(C)cc1)c1ccc(-c2ccccc2)cc1 | 5 | 5 | . | -2 | 0
Cc1ccc2nc(NC(=O)C3CCN(S(=O)(=O)c4cc([N+](=O)[O-])ccc4Cl)CC3)sc2c1 | 6 | 4 | 66* | -2 | 0
Cc1ccc(S(=O)(=O)Nc2cccc(S(=O)(=O)Nc3ccccc3C(=O)O)c2)c(C)c1 | 2 | 6 | . | 0 | -1
CCc1ccc(CCNC(=O)OC2CC3CC2[C@H]2CCCCN2C3)cc1 (some centres not stated) | 4 | -1 | . | 3 | 2
NC(=O)C1CCN(C(=O)COc2cccc3ccccc23)CC1 | 1 | -2 | 0 | 40* | -3
N#Cc1cc(Cl)c(N2CCOCC2)cc1C#N | 1 | 9 | -7 | 14 | -1
O=C1CC(c2ccco2)Cc2nc(Nc3nc(-c4ccccc4)c4ccccc4n3)ncc21 (configuration not stated) | -3 | 1 | 59* | -2 | -1
O=c1c2cc3cc(Cl)ccc3nc2ncn1CCc1c[nH]c2ccccc12 | -17 | 2 | . | -1 | 8
O=C(CSc1ccc(-c2ccco2)nn1)c1cccc([N+](=O)[O-])c1 | -9 | -3 | 65* | 3 | 6
CCOc1ccccc1CNC(=O)c1nn(C)c2c1CS(=O)(=O)c1ccccc1-2 | -14 | 4 | 2 | 26* | 3
CCN(CC)c1nc(C(F)(F)F)nc2c1nnn2Cc1ccccc1 | -13 | 4 | 2 | 39* | -4
COc1ccc2c(/C=N/Nc3ccc(C(=O)O)cc3)c[nH]c2c1 | -6 | 3 | -48 | 0 | -1
COC(=O)c1ccc2nc(-c3ccc(Cl)cc3)c(Cc3ccsc3)n2c1 | 10 | 9 | . | 21* | -4
CC(=O)Nc1ccc(OCC(C)CN2CCC(C(O)(c3ccccc3)c3ccccc3)CC2)cc1 (configuration not stated) | -5 | 2 | . | 0 | -1
SMILES | TDP2 absorb | MBD2 inh | core dimer inh | UHRF1 MBD2 ctr | LEDGF integ inh
O=C(O)CCN1C(=O)/C(=C/c2ccc(F)cc2F)SC1=S | 6 | -7 | . | -8 | -3
CCN(CC)c1ccc(NC(=O)CSc2nnc(SCc3ccc(Cl)cc3)s2)cc1 | 4 | 6 | . | 2 | -5
COC(=O)C1CN(CCO)CCS(=O)(=O)N1Cc1cccc(Cl)c1 (configuration not stated) | 6 | 2 | . | -2 | -1
CC(C)(C)Cc1c(-c2ccc(F)cc2)nc2ccc(Br)cn12 | -15 | -3 | . | 21* | 1
Oc1ccc(-c2cn3c(n2)SCC3)cc1 | 8 | -1 | -2 | -1 | -3
Cc1cc(C(=O)OCC(=O)N2CCC(C)CC2)c2ccccc2n1 | -4 | -2 | . | 2 | 35*
Cc1cccc(S(=O)(=O)Nc2ccc(-c3ccc4nncn4n3)cc2)c1 | 11 | -2 | 1 | -3 | -2
Cc1ccc(N2CC(C(=O)OCC(=O)Nc3cccc(Cl)c3C)CC2=O)cc1 (configuration not stated) | 10 | 5 | . | 90* | -1
CCCCC1CCC(c2nc(-c3ccccn3)no2)CC1 (configuration not stated) | -6 | 1 | 4 | 2 | 3
Brc1ccc(CSc2nnc3ccccn23)cc1 | 3 | 7 | 2 | 33* | 0
COc1ccc(Cc2nnc(SCC(=O)NC3CCCC3)o2)cc1 | 7 | 1 | 0 | 45* | 1
CCCc1nc2ccc(C(=O)OC)cn2c1Cc1ccccc1OC | 5 | -4 | . | 23* | 4
CCCCn1c(NC(C)CC)nc2c1c(=O)[nH]c(=O)n2C (configuration not stated) | -4 | -2 | -5 | 98* | -2
COC(=O)c1ccc2nc(-c3ccc(F)cc3)c(Cc3ccccc3OC)n2c1 | -3 | 4 | . | 17 | -1
O=C(c1ccc(F)cc1F)N(Cc1ccccn1)CC1CCCO1 (configuration not stated) | -10 | -1 | . | -2 | 3
C[C@@H](NC(=O)CN1C(=O)c2ccccc2S1(=O)=O)c1ccccc1 | -2 | 4 | -4 | 4 | 0
Cc1ccc(Cn2nnc3c2-c2ccccc2S(=O)(=O)N(C2CC2)C3)cc1 | 0 | -5 | . | 0 | 3
Cc1ccc(S(=O)(=O)NN=C2CC(C)(C)OC2(C)C)cc1 | 6 | 0 | . | 0 | -5
COC(=O)c1ccc2nc(-c3ccco3)c(Cc3ccccc3)n2c1 | 2 | 1 | . | 22* | 9
